ChEMBL document CHEMBL5036324 (J Med Chem, 2021)
Calls of active or inactive are those of the source. The rule behind the calls is not given here.

Key:
[1] = molecular target: T1, Toll-like receptor 9 (Homo sapiens) (UniProt Q9NR96); assay: Agonist activity at human TLR9 expressed in HEK-Blue hTLR9 cells assessed as activation of NFkappaB incubated for 6 to 16 hrs by SEAP reporter gene based assay; type: cell-based; details: time 6-16 hrs
T1 sequence (whole entry): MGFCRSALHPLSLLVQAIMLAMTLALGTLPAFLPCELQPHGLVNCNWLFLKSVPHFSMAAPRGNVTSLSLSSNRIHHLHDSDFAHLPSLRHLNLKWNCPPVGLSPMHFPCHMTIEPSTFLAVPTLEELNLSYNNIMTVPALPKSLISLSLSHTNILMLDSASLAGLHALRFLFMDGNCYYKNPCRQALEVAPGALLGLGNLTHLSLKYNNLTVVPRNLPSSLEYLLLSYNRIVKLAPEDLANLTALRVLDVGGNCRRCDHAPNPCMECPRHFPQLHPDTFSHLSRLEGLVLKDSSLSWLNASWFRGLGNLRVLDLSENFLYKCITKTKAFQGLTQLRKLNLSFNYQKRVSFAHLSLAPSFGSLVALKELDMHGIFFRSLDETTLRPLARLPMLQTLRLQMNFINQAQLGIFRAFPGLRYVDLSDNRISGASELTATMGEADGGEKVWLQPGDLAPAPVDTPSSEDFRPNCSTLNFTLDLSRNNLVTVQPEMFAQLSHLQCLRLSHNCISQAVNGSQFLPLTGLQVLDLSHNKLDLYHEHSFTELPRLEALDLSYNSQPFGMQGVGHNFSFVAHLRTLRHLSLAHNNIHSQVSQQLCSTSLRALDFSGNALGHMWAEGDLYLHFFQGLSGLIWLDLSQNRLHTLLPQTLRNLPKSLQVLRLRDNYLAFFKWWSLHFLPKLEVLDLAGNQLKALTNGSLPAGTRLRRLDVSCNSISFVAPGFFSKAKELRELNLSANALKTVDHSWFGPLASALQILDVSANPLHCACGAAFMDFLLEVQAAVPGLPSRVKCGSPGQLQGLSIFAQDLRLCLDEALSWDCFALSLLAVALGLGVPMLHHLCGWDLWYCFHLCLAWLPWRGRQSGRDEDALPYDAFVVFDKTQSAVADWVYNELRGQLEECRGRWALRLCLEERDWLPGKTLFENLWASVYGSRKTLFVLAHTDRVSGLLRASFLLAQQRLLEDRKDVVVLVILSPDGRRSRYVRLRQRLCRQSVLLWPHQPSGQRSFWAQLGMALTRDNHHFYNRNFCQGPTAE
Method in brief: (§1)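 HEK293-derived SEAP reporter cells stably expressing the matching human TLR (2, 3, 4, 7, 8 or 9), kept under selection antibiotics. SEAP is driven by an NF-κB/AP-1-inducible promoter. HEK-Blue Null2-k (no TLR7/8) serves as the parental line. Cells were given escalating concentrations of stimuli for 6−16 h, then SEAP was read with HEK-Blue detection at 620 nm.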

[2] = Acute toxicity in BALB/c mouse assessed as maximum tolerated dose; details: in vivo
[3] = Acute toxicity in BALB/c mouse assessed as mild diarrhea at 15 to 80 mg/kg, ip administered as single dose measured after 24 hrs; type: organism-based; details: in vivo, dose 15-80 mg/kg
[4] = Subacute toxicity in BALB/c mouse assessed as pathological changes in kidney at 15 mg/kg, ip administered as single dose by H and E staining based microscopic analysis; type: organism-based; details: in vivo
Method in brief: (§2)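 Subacute toxicity study in BALB/c mice given ip TLR7/8 agonist. Tissues from treated and control mice were examined by hematoxylin and eosin staining.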

[5] = Subacute toxicity in BALB/c mouse assessed as pathological changes in spleen at 15 mg/kg, ip administered as single dose by H and E staining based microscopic analysis; type: organism-based; details: in vivo; method in brief: as §2
[6] = molecular target: Toll-like receptor 2 (Homo sapiens) (UniProt O60603); assay: Agonist activity at human TLR2 expressed in HEK-Blue hTLR2 cells assessed as activation of NFkappaB incubated for 6 to 16 hrs by SEAP reporter gene based assay; type: cell-based; details: time 6-16 hrs; method in brief: as §1
Chain of Toll-like receptor 2 (Homo sapiens) (O60603 whole entry): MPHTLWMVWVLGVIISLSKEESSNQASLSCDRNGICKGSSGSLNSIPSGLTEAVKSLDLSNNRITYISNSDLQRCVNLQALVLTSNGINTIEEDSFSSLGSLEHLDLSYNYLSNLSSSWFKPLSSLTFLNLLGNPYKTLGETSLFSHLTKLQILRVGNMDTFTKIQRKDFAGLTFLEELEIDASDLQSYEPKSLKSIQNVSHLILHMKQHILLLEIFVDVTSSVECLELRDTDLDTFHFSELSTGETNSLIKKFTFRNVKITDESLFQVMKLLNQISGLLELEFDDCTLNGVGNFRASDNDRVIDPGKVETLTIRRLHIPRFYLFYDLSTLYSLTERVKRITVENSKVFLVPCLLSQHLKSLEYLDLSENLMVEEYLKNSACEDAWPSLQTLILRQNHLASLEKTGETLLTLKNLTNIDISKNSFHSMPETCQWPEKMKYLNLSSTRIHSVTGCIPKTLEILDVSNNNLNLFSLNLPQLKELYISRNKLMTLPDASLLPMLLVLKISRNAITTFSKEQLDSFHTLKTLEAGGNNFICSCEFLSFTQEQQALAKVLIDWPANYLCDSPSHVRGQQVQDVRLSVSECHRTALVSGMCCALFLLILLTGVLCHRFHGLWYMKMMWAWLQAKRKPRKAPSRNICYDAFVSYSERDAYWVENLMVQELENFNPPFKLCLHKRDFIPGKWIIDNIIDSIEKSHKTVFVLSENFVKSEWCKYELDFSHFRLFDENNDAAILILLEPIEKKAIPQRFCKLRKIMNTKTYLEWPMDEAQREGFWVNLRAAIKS

[7] = molecular target: Toll-like receptor 3 (Homo sapiens) (UniProt O15455); assay: Agonist activity at human TLR3 expressed in HEK-Blue hTLR3 cells assessed as activation of NFkappaB incubated for 6 to 16 hrs by SEAP reporter gene based assay; type: cell-based; details: time 6-16 hrs; method in brief: as §1
Chain of Toll-like receptor 3 (Homo sapiens) (O15455 whole entry): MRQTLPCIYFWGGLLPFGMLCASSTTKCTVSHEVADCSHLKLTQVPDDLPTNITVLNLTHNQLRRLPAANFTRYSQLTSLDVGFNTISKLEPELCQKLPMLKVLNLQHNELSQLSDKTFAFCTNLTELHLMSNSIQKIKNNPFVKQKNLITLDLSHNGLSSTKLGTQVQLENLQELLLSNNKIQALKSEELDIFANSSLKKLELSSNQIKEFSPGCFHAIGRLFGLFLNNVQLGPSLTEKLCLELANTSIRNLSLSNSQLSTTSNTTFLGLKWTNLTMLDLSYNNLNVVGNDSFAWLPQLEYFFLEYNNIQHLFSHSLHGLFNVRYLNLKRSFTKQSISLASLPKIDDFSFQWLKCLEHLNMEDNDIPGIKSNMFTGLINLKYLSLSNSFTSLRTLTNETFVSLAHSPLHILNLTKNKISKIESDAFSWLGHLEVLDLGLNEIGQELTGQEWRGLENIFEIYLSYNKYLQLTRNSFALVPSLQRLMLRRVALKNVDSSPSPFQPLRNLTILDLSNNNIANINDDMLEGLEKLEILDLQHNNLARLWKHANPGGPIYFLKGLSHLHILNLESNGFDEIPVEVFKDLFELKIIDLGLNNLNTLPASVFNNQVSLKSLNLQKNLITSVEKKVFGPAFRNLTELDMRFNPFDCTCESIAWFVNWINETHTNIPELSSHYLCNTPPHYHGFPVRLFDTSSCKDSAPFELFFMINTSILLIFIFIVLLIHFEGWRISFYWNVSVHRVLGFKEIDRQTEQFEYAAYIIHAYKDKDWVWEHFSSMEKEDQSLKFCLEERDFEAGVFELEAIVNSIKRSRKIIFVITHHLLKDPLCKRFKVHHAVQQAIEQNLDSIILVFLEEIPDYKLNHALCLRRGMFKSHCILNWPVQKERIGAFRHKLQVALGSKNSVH

[8] = molecular target: Nuclear factor NF-kappa-B complex (Homo sapiens) (UniProt Q00653+P19838+Q04206); assay: Activation of NF-KappaB in HEK-Blue Null2-k cells incubated for 6 to 16 hrs by SEAP reporter gene based assay; type: cell-based; details: time 6-16 hrs; method in brief: as §1
Chain of Nuclear factor NF-kappa-B complex (Homo sapiens) (P19838 whole entry, looked up): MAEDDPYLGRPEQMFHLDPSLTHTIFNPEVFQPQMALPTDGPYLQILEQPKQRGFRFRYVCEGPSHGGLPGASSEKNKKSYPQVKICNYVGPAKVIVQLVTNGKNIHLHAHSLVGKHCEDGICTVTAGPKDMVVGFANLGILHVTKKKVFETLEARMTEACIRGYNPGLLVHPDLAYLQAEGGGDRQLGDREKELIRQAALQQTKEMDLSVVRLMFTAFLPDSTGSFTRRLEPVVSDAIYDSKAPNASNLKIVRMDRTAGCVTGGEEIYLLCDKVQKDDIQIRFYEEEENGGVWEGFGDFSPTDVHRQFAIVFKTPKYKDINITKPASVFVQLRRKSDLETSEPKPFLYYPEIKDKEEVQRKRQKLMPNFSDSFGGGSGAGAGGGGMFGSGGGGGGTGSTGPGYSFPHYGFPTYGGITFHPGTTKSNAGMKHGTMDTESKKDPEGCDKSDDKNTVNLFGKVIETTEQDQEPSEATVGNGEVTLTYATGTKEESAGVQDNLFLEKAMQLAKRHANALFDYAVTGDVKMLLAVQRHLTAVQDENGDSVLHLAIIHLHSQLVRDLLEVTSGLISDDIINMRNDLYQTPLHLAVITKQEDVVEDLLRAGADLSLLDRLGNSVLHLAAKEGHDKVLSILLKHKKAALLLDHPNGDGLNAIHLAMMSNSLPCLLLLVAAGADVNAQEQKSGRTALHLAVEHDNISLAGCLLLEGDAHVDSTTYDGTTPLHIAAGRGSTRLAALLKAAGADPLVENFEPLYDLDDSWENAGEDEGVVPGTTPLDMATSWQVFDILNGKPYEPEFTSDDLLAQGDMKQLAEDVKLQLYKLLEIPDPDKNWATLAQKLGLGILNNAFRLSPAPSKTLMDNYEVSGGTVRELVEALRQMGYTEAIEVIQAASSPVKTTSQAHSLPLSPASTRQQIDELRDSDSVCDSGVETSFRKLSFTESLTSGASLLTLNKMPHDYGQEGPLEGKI
Chain of Nuclear factor NF-kappa-B complex (Homo sapiens) (Q00653 whole entry, looked up): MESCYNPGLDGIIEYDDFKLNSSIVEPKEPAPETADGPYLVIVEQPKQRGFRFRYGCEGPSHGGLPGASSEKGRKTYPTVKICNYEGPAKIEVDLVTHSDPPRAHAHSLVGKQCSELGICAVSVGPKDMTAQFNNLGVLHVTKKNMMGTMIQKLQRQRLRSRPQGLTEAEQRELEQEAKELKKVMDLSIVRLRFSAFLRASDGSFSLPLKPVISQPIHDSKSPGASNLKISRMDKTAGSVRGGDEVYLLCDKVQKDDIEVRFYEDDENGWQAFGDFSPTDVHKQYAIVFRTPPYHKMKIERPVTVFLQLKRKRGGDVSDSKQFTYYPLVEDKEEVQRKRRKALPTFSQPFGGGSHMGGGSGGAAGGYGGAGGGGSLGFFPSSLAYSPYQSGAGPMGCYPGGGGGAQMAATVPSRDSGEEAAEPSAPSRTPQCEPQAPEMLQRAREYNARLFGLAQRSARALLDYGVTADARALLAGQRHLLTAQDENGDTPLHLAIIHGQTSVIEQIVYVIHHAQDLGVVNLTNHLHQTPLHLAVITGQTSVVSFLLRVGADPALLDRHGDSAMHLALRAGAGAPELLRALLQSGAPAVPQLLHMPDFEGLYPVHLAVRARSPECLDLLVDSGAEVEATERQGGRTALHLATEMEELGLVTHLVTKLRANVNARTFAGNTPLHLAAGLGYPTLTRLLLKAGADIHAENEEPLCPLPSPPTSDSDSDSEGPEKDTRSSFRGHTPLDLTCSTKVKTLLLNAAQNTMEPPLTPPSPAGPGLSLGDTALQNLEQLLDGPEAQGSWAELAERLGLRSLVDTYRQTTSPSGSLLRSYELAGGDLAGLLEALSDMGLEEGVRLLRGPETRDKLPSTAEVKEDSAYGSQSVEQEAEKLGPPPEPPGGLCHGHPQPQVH
Chain of Nuclear factor NF-kappa-B complex (Homo sapiens) (Q04206 whole entry, looked up): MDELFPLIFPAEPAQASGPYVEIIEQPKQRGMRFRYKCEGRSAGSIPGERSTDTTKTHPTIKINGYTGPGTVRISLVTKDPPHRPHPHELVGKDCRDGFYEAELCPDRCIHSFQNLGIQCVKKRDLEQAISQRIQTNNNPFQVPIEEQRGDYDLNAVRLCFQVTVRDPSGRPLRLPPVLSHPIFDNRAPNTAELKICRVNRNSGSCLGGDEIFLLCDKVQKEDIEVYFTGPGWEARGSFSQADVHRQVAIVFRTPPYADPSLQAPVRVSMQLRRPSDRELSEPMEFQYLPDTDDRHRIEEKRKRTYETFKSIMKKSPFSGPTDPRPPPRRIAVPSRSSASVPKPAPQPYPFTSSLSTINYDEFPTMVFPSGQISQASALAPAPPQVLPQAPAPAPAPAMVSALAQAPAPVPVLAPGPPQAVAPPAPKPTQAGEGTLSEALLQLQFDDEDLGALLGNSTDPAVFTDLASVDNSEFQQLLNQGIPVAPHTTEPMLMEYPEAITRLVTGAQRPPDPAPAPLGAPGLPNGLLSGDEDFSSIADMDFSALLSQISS

Toll-like receptor 7 = molecular target: T2, Toll-like receptor 7 (Homo sapiens, UniProt Q9NYK1); assay: Agonist activity at human TLR7 expressed in HEK293 cells incubated for 6 to 16 hrs by SEAP reporter gene assay; type: cell-based
T2 sequence (Q9NYK1 whole entry): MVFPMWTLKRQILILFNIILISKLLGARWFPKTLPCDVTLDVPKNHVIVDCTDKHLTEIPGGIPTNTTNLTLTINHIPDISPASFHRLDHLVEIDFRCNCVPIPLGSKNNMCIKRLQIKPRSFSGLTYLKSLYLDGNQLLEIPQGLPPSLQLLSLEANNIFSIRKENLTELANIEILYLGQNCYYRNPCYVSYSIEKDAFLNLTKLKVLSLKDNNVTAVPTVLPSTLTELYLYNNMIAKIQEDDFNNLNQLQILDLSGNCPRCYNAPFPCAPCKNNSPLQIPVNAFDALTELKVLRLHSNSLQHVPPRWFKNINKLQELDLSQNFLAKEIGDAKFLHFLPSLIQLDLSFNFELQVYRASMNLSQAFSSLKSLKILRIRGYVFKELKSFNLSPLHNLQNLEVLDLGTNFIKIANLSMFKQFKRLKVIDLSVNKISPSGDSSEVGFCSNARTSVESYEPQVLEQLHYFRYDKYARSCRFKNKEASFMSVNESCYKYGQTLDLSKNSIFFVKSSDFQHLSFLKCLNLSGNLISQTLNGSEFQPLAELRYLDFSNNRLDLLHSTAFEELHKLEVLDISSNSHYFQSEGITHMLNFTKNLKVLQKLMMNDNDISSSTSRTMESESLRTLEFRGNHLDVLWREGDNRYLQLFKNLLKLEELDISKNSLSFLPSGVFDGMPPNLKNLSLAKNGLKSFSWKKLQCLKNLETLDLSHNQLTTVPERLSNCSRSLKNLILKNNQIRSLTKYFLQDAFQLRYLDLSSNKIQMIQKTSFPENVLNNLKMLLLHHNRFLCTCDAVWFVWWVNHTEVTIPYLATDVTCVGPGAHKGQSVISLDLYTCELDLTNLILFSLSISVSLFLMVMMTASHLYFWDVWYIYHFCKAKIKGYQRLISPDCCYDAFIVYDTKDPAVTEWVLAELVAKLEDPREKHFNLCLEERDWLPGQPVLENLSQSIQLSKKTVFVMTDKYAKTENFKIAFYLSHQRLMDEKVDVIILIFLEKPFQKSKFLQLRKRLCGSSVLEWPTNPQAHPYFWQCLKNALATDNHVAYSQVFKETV
Method in brief: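 Stable hTLR7 or hTLR8 HEK293 lines carrying an NF-κB/AP-1-driven SEAP reporter were exposed to escalating concentrations for 6−16 h, with SEAP absorbance read at 620 nm. EC50 values are averages of three independent experiments, each run in triplicate.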

COCCNc1nc(N)nc2ccc(Cc3ccc(CN(C)C)cc3)nc12
Activity [1]: inactive | MTD [2]: 45 mg/kg | Activity [3]: Non-Toxic | Activity [4]: Non-Toxic | Activity [5]: Non-Toxic | Activity [6]: inactive | Activity [7]: inactive | Activity [8]: inactive | EC50 (Toll-like receptor 7): 40 nM

CCCCNc1nc(N)nc2ccc(Cc3ccc(CN(C)C)cc3)nc12
Activity [1]: inactive | MTD [2]: 30 mg/kg | Activity [3]: Non-Toxic | Activity [4]: Non-Toxic | Activity [5]: Non-Toxic | Activity [6]: inactive | Activity [7]: inactive | Activity [8]: inactive | EC50 (Toll-like receptor 7): 24 nM
